Activity calls are given as the source filed them. The rule behind the calls is not given here.
Key:
Trypsin (Homo sapiens) = Trypsin (Homo sapiens) (UniProt P07477+P07478+P35030); assay: Inhibition of trypsin (unknown origin) using Boc-Val-Pro-Arg-AMC as substrate at 25 uM preincubated with protein for 15 mins followed by substrate addition by continuous fluorimetric assay relative to control
[1] = molecular target: Prothrombin (Homo sapiens) (UniProt P00734); assay: Inhibition of thrombin (unknown origin) using Boc-Val-Pro-Arg-AMC as substrate at 25 uM preincubated with protein for 15 mins followed by substrate addition measured for 10 mins by continuous fluorimetric assay relative to control
West Nile virus = assay: Inhibition of West Nile virus NS2B-NS3 protease using 2-Abz-Gly-Leu-Lys-Arg-Gly-Gly-[…]-Tyr-NH2 as substrate at 50 uM preincubated with protein for 15 mins followed by substrate addition measured for 15 mins by FRET assay
Outline: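 Linked WNV NS2B-NS3 protease (150 nM) was preincubated 15 min with inhibitor (50 μM final) in 50 mM Tris-HCl pH 9, 10% ethylene glycol, 0.0016% Brij 58. […] Percent inhibition was taken from the slope relative to the no-inhibitor control, in triplicate.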

[2] = Inhibition of Dengue virus serotype-2 NS2B-NS3 protease using 2-Abz-Nle-Lys-Arg-Arg-Ser-(3-NO2)-Tyr-NH2 as substrate preincubated with protein for 15 mins followed by substrate addition measured for 15 mins by FRET assay; design: species or system dengue virus type 2
Outline: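 DENV-2 NS2B-NS3 linked construct at 30 nM (15 nM in some cases), same pH 9 Tris buffer, 15 min preincubation and FRET read-out. Eight inhibitor concentrations spanned 0–1, 0–2, 0–6 or 0–50 μM, with substrate at 50 μM. IC50 was fitted from triplicates.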

[3] = Inhibition of West Nile virus NS2B-NS3 protease using 2-Abz-Gly-Leu-Lys-Arg-Gly-Gly-[…]-Tyr-NH2 as substrate preincubated with protein for 15 mins followed by substrate addition measured for 15 mins by FRET assay
Outline: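 WNV NS2B-NS3 linked construct at 75 nM (40 nM in one case) in pH 9 Tris buffer, preincubated 15 min with eight inhibitor concentrations (ranges 0–1 up to 0–50 μM). Substrate was 50 μM, with FRET readout over 15 min. IC50 was fitted from triplicates.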

dengue virus type 2 = assay: Antiviral activity against Dengue virus serotype-2 infected in African green monkey Vero cells after 7 days by virus yield reduction assay; format: functional, organism-based
[4] = Cytotoxicity against human HuH7 cells infected with Dengue virus serotype-2 assessed as cell viability after 48 hrs by Cell-Titer-Glo luminescent viability assay; format: cell-based, Huh-7
Outline: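 Huh-7 cells (10^4/well) were seeded in DMEM + 10% FBS overnight, then infected with WT DENV-2 (MOI 1) in the presence of compound, triplicate per concentration. After 48 h at 37 °C, medium was replaced with fresh DMEM and viability was read by CellTiter-Glo luminescence. CC50 was determined.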

[5] = Retention time of compound by RP-HPLC analysis; format: physicochemical

Row | SMILES | inhibition (Trypsin (Homo sapiens)) | inhibition [1] | inhibition (West Nile virus) [%] | IC50 [2] [nM] | IC50 [3] [nM] | EC50 (dengue virus type 2) [nM] | CC50 at 48 h [4] [nM] | Retention_time [5] [min]
1 | CC(C)(C)c1ccc(COc2ccc([C@@H](NC(=O)[C@H](CCCCN)NC(=O)[C@H](CCCNC(=N)N)NC(=O)c3sccc3Cl)C(N)=O)cc2)cc1 | inactive | inactive | 85.2 | 121 | – | – | – | –
2 | N=C(N)NCCC[C@H](NC(=O)c1nccs1)C(=O)N[C@@H](CCCCN)C(=O)N[C@@H](C(N)=O)c1ccc(OCc2c(Cl)cccc2Cl)cc1 | inactive | inactive | 99.1 | 50 | 166 | – | – | –
3 | COc1cccc(COc2ccc([C@@H](NC(=O)[C@H](CCCCN)NC(=O)[C@H](CCCNC(=N)N)NC(=O)c3nccs3)C(N)=O)cc2)c1 | inactive | inactive | 100 | 47 | 273 | – | – | –
4 | N=C(N)NCCC[C@H](NC(=O)c1cccs1)C(=O)N[C@@H](CCCCN)C(=O)N[C@@H](C(N)=O)c1ccc(OCc2ccc(Br)cc2)cc1 | inactive | inactive | 99.2 | 71 | 150 | – | – | –
5 | N=C(N)NCCC[C@H](NC(=O)c1cc(-c2ccccc2)cs1)C(=O)N[C@@H](CCCCN)C(=O)N[C@@H](C(N)=O)c1ccc(OCc2c(Cl)cccc2Cl)cc1 | inactive | inactive | 98 | 129 | 221 | – | – | –
6 | CC(C)(C)c1ccc(COc2ccc([C@@H](NC(=O)[C@H](CCCCN)NC(=O)[C@H](CCCNC(=N)N)NC(=O)c3cc4sccc4s3)C(N)=O)cc2)cc1 | inactive | inactive | 94.1 | 157 | 15900 | – | – | –
7 | N=C(N)NCCC[C@H](NC(=O)c1ccccc1)C(=O)N[C@@H](CCCCN)C(=O)N[C@@H](C(N)=O)c1ccc(OCc2c(Cl)cccc2Cl)cc1 | – | < 30% | 101 | 151 | 493 | – | – | –
8 | N=C(N)NCCC[C@H](NC(=O)c1cc2ccccc2s1)C(=O)N[C@@H](CCCCN)C(=O)N[C@@H](C(N)=O)c1ccc(OCc2ccccc2)cc1 | – | < 30% | 97.1 | 451 | – | 20400 | > 100000 | 3.13
9 | N=C(N)NCCC[C@H](NC(=O)c1ccsc1)C(=O)N[C@@H](CCCCN)C(=O)N[C@@H](C(N)=O)c1ccc(OCc2ccccc2)cc1 | – | < 30% | 98.2 | 179 | 490 | – | – | –
10 | N=C(N)NCCC[C@H](NC(=O)c1cccs1)C(=O)N[C@@H](CCCCN)C(=O)N[C@@H](C(N)=O)c1ccc(OCc2ccccc2)cc1 | – | < 30% | 98 | 109 | 296 | – | – | –
11 | N=C(N)NCCC[C@H](NC(=O)c1ccco1)C(=O)N[C@@H](CCCCN)C(=O)N[C@@H](C(N)=O)c1ccc(OCc2ccccc2)cc1 | – | < 30% | 98.1 | 479 | 507 | – | – | –
12 | N=C(N)NCCC[C@H](NC(=O)c1ccccc1)C(=O)N[C@@H](CCCCN)C(=O)N[C@@H](C(N)=O)c1ccc(OCc2ccc(Br)cc2)cc1 | – | < 30% | 99.2 | 236 | 308 | – | – | –
13 | N=C(N)NCCC[C@H](NC(=O)c1ccccc1)C(=O)N[C@@H](CCCCN)C(=O)N[C@@H](C(N)=O)c1ccc(OCc2cccc(Cl)c2)cc1 | – | < 30% | 102 | 186 | 321 | – | – | –
14 | N=C(N)NCCC[C@H](NC(=O)c1cccs1)C(=O)N[C@@H](CCCCN)C(=O)N[C@@H](C(N)=O)c1ccc(OCC(=O)c2ccc(Br)cc2)cc1 | 59% | inactive | 99.4 | 148 | 487 | – | – | –
15 | N=C(N)NCCC[C@H](NC(=O)c1cc2ccccc2s1)C(=O)N[C@@H](CCCCN)C(=O)N[C@@H](C(N)=O)c1ccc(OCc2c(Cl)cccc2Cl)cc1 | inactive | inactive | 95.9 | 183 | – | – | – | –
16 | N=C(N)NCCC[C@H](NC(=O)c1ccccc1)C(=O)N[C@@H](CCCCN)C(=O)N[C@@H](C(N)=O)c1ccc(OCc2ccc(F)cc2)cc1 | – | < 30% | 100 | 196 | 349 | – | – | –

Row | SMILES | inhibition (Trypsin (Homo sapiens)) | inhibition [1] | inhibition (West Nile virus) [%] | IC50 [2] [nM] | IC50 [3] [nM] | EC50 (dengue virus type 2) [nM] | CC50 at 48 h [4] [nM] | Retention_time [5] [min]
17 | N=C(N)NCCC[C@H](NC(=O)C1CC1)C(=O)N[C@@H](CCCCN)C(=O)N[C@@H](C(N)=O)c1ccc(OCc2ccccc2)cc1 | – | < 30% | 100 | 805 | 1660 | – | – | –
18 | N=C(N)NCCC[C@H](NC(=O)c1cc2sccc2s1)C(=O)N[C@@H](CCCCN)C(=O)N[C@@H](C(N)=O)c1ccc(OCc2ccccc2C(F)(F)F)cc1 | inactive | inactive | 97.5 | 197 | – | – | – | –
19 | N=C(N)NCCC[C@H](NC(=O)c1nccs1)C(=O)N[C@@H](CCCCN)C(=O)N[C@@H](C(N)=O)c1ccc(OCc2ccccc2)cc1 | – | < 30% | 98.8 | 99 | 158 | – | – | –
20 | N=C(N)NCCC[C@H](NC(=O)c1ccccc1F)C(=O)N[C@@H](CCCCN)C(=O)N[C@@H](C(N)=O)c1ccc(OCc2ccccc2)cc1 | – | < 30% | 100 | 340 | 1290 | – | – | –
21 | N=C(N)NCCC[C@H](NC(=O)c1cc(-c2ccccc2)cs1)C(=O)N[C@@H](CCCCN)C(=O)N[C@@H](C(N)=O)c1ccc(OCc2ccccc2)cc1 | – | < 30% | 98.6 | 304 | 398 | – | – | –
22 | N=C(N)NCCC[C@H](NC(=O)c1ccccc1)C(=O)N[C@@H](CCCCN)C(=O)N[C@@H](C(N)=O)c1ccc(OCC(=O)c2ccccc2)cc1 | – | < 30% | 98.8 | 486 | 508 | – | – | –
23 | N=C(N)NCCC[C@H](NC(=O)c1cc2ccccc2s1)C(=O)N[C@@H](CCCCN)C(=O)N[C@@H](C(N)=O)c1ccc(OCc2ccccc2C(F)(F)F)cc1 | inactive | inactive | 93.1 | 243 | – | – | – | –
24 | N=C(N)NCCC[C@H](NC(=O)c1cccs1)C(=O)N[C@@H](CCCCN)C(=O)N[C@@H](C(N)=O)c1ccc(OCc2ccc(F)cc2)cc1 | inactive | inactive | 101 | 61 | 216 | – | – | –
25 | N=C(N)NCCC[C@H](NC(=O)c1sccc1Cl)C(=O)N[C@@H](CCCCN)C(=O)N[C@@H](C(N)=O)c1ccc(OCc2ccc(Cl)cc2)cc1 | inactive | inactive | 99.3 | 120 | 821 | – | – | –
26 | N=C(N)NCCC[C@H](NC(=O)c1ccc(-c2ccccc2)s1)C(=O)N[C@@H](CCCCN)C(=O)N[C@@H](C(N)=O)c1ccc(OCc2ccccc2)cc1 | – | < 30% | 100 | 347 | 360 | – | – | –
27 | N=C(N)NCCC[C@H](NC(=O)c1ccc(Cl)s1)C(=O)N[C@@H](CCCCN)C(=O)N[C@@H](C(N)=O)c1ccc(OCc2ccc(Cl)cc2)cc1 | inactive | inactive | 99.6 | 111 | 371 | – | – | –
28 | N=C(N)NCCC[C@H](NC(=O)c1ccc(Cl)s1)C(=O)N[C@@H](CCCCN)C(=O)N[C@@H](C(N)=O)c1ccc(OCc2ccccc2)cc1 | – | < 30% | 98.4 | 177 | 457 | – | – | –
29 | N=C(N)NCCC[C@H](NC(=O)/C=C/c1ccc(Cl)cc1)C(=O)N[C@@H](CCCCN)C(=O)N[C@@H](C(N)=O)c1ccc(OCc2ccccc2)cc1 | – | < 30% | 99.4 | 721 | 368 | – | – | –
30 | N=C(N)NCCC[C@H](NC(=O)c1ccc(-c2cccs2)s1)C(=O)N[C@@H](CCCCN)C(=O)N[C@@H](C(N)=O)c1ccc(OCc2ccccc2)cc1 | – | < 30% | 100 | 375 | 430 | – | – | –
31 | N=C(N)NCCC[C@H](NC(=O)c1cc2sccc2s1)C(=O)N[C@@H](CCCCN)C(=O)N[C@@H](C(N)=O)c1ccc(OCc2ccc(Cl)cc2)cc1 | inactive | inactive | 93.8 | 170 | – | – | – | –
32 | N=C(N)NCCC[C@H](NC(=O)c1ccccc1)C(=O)N[C@@H](CCCCN)C(=O)N[C@@H](C(N)=O)c1ccc(OCc2ccc(Cl)cc2)cc1 | – | < 30% | 102 | 143 | 486 | – | – | –

From ChEMBL document CHEMBL3739314, “Discovery of Nanomolar Dengue and West Nile Virus Protease Inhibitors Containing a 4-Benzyloxyphenylglycine Residue” (J Med Chem, 2015)
